Measured values: the EternaBench riboswitch data

System: MS2 coat protein
Experiment: apparent Kd, MS2 coat protein; higher = weaker binding; RNA-MaP array; FMN 200 µM where present
Outline: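 Each design was made on Illumina sequencing-chip clusters by stalled E. coli RNA polymerase and titrated with SNAP-549-labelled MS2 coat protein from 0.7 or 1.5 nM, doubling to 3 µM, in the absence and then the presence of constant ligand. The buffer was 100 mM Tris-HCl pH 7.5, 80 mM KCl, 4 mM MgCl2, BSA, DTT, yeast tRNA and Tween-20. The apparent Kd is the median of filtered per-cluster fits of binding curves, with green signal normalised to red-channel RNA signal and control-cluster median Fmax.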

[1] = designed as: OFF switch for flavin mononucleotide, no ligand
[2] = ligand present: flavin mononucleotide, designed as: OFF switch for flavin mononucleotide
[3] = designed as: ON switch for flavin mononucleotide, no ligand
[4] = ligand present: flavin mononucleotide, designed as: ON switch for flavin mononucleotide

In the case of “AUGCUAGUGUGAGGAUAUCAACAUGAGGAUCACCCAUGUUGGAAGUACACGACAUGCGGUACACCUGAGAAGGUACAUUAGCAU”, the “apparent Kd” value [1] is reported as 19.6 nM and the “apparent Kd” value [2] is reported as 25.4 nM.

With “GGAUGACAAAGUCAUCCAAUACGAACAUGAGGAUCACCCAUGUAGGAUAUGCAUCUCAAAGAGAUGCAGAAGGACAUGUGCCUU” the “apparent Kd” value [1] was 36.9 nM and the “apparent Kd” value [2] was 272 nM.

In the case of “UUUUAAUAAAAGAAGGAGCACUACAUGAGGAUCACCCAUGUGUUAGUAGUUAGGAUAUUUAAUAACAUGAGGAUCACCCAUGUA”, the “apparent Kd” value [3] is reported as 194 nM and the “apparent Kd” value [4] is reported as 87 nM.

With “UGAUCAAAUGUCAGGAUAUGCUGUUGUAAUCAACAGCAGAAGGGACAUGAGGAUCACCCAUGUCUUGUCGAUUU” the “apparent Kd” value [1] was 12.9 nM and the “apparent Kd” value [2] was 37.3 nM.

“AGUGUCAUCGAGAAGGCCUUAACAUGAGGAUCACCCAUGUUGUAAUAUGGGAGGAUAUCGAUGAUACAGCUACGUUUCGUAGCA” was tested, and the “apparent Kd” value [3] was 10.1 nM and the “apparent Kd” value [4] was 5.71 nM.

For “AGGUGUAGAGGAUAUUCAUUCUUCCACAUGAGGAUCACCCAUGUCCUGGUCACCAAGGACGGAGAAGGCUACACCA”, the “apparent Kd” value [1] was 70.2 nM and the “apparent Kd” value [2] was 38.1 nM.

“ACGUGUCGUGUAGGAUAUGACACAGGAAACUGGUCAGAAGGACAUGAGGAUCACCCAUGUAGAGUGUUUAAGGAUGACGUAUGC” was tested, and the “apparent Kd” value [1] was 46.9 nM and the “apparent Kd” value [2] was 161 nM.

For “GUUUACGCGGAAGGAUAUACAUUUGACAUCUUGAUGCGCGCAAUACUCACAUGAGGAUCACCCAUGUAGAAGGUCUGCGAAAGA”, the “apparent Kd” value [1] was 15.1 nM and the “apparent Kd” value [2] was 24.9 nM.

With “UGGUACUAGGGAGGAUAUGGGAAGAUACAUGAGGAUCACCCAUGUUUAAGAAUGCCGAGAGGCAACUAGAAGGCUCUAGUACCU” the “apparent Kd” value [3] was 416 nM and the “apparent Kd” value [4] was 18.4 nM.

With “ACCCAACAUGAGGAUCACCCAUGUCAGGAUAUCCAUCUAUACUCGAAAGAGUAUAGAUGGAGAAGGGACAGAGG” the “apparent Kd” value [1] was 94.8 nM and the “apparent Kd” value [2] was 92.9 nM.

With “UUGAUGUCAUCAGGAUAUAGUAUUUAAGACAUAUCUUCUUUCAAACAUGAGGAUCACCCAUGUCGCUAGAAGGGAUGAUUGAUU” the “apparent Kd” value [1] was 17.3 nM and the “apparent Kd” value [2] was 15.3 nM.

For “GGAAACUACGAGAAGGACAUGUGGUCCUUCAGUUACAUGAGGAUCACCCAUGUAGGAUAUCGUAGUUUCAGGAUCGUGAGAUCC”, the “apparent Kd” value [1] was 33 nM and the “apparent Kd” value [2] was 12.8 nM.

“UGGUACAUCAUAGGAUAUCGUGUGUAAACAUGAGGAUCACCCAUGUCAUACGAGAGUAUGUCGAUCGAGAAGGAUGAUGUACCU” was tested, and the “apparent Kd” value [3] was 31.2 nM and the “apparent Kd” value [4] was 17.2 nM.

In the case of “GGAUAGGACAGAGGAUAUACGUGCUAGAGAUACUAGCUAAAUUUCCUCACAUGAGGAUCACCCAUGUAGAAGGCUGUCCUAUCG”, the “apparent Kd” value [1] is reported as 15 nM and the “apparent Kd” value [2] is reported as 412 nM.

For “UAAUCGUUGCAGAAGGUUAUUAUUAUAUCGUGUCACUUAACAUGAGGAUCACCCAUGUUUUUGAUGAAGGAUAUGCAACGGUAG”, the “apparent Kd” value [1] was 6.74 nM and the “apparent Kd” value [2] was 6.83 nM.

In the case of “AUUUUGUGAGGAUAUUAGUUUUAUGAUUGGAGGAGUUUGGCUGAGAAGGCACAUGAGGAUCACCCAUGUAAAUC”, the “apparent Kd” value [1] is reported as 35.3 nM and the “apparent Kd” value [2] is reported as 41.1 nM.

For “AUCAGCUCGUCAGGAUAUACGUCACUGCAUCAGCAGUGUGGUAAGAUCACAUGAGGAUCACCCAUGUAGAAGGGACGAGCUGAU”, the “apparent Kd” value [1] was 22.9 nM and the “apparent Kd” value [2] was 139 nM.

In the case of “CUGUGACGGUGCGCAAGUGGACGUAGAAGGGUCACAUGAGGAUCACCCAUGUGGGCCUGCUAGUGACAGGAUAUACGUUCGUAC”, the “apparent Kd” value [1] is reported as 13.7 nM and the “apparent Kd” value [2] is reported as 38.3 nM.

For “GGGCCGUAGUAGAAGGGAUAUACGUUAGGUAUAUCAGGAUAUACAUGAGGAUCACCCAUGUUCUAACAGUGAUAGUCCUCCCUA”, the “apparent Kd” value [1] was 19.8 nM and the “apparent Kd” value [2] was 55.4 nM.

For “CUGAGGCUAGGAUAUACGUGAGGUUAGUUGCGAAGCGCUUGACAUGAGGAUCACCCAUGUAGAAGGAGCGGCUU”, the “apparent Kd” value [1] was 22.6 nM and the “apparent Kd” value [2] was 28.9 nM.

In the case of “GUCAGCUCGUGAGGAUAUACAUCACUGCUUCGGCAGUGUAUUAAGAGCACAUGAGGAUCACCCAUGUAGAAGGCACGAGCUGAU”, the “apparent Kd” value [1] is reported as 16.3 nM and the “apparent Kd” value [2] is reported as 24.1 nM.

For “UUGAUUCAUUCCUCCAUAAACAUGAGGAUCACCCAUGUAAGUGAGGAUAUAGUUGGAGUAGUAUACUAGAAGGCACUUAGAUAU”, the “apparent Kd” value [1] was 12.3 nM and the “apparent Kd” value [2] was 9.75 nM.

“UGCGUGGUCACAGGAUAUGCAGGAUGAACUUUAGCAGAAGGGUGAUCAAUCAGCUCAAAACCACAUGAGGAUCACCCAUGUCUA” was tested, and the “apparent Kd” value [3] was 31.9 nM and the “apparent Kd” value [4] was 92.9 nM.

With “UUCAGCUUGACAGGAUAUACAUGACUGCGAAAGCAGUCUAUCUUAAUAACAUGAGGAUCACCCAUGUAGAAGGGUCGAGCUGAA” the “apparent Kd” value [1] was 16.2 nM and the “apparent Kd” value [2] was 26.5 nM.

With “GCAAAGCCUGACAUGAGGAUCACCCAUGUUAGAUUGUUAUGUCAGGAUAUUGUCUAGAAACUAGACAAGAAGGGAUGCUUUGCU” the “apparent Kd” value [3] was 421 nM and the “apparent Kd” value [4] was 25.3 nM.

“CCUCCCUGAGGAUAUCCACCCUCAUACAUGAGGAUCACCCAUGUUCAUCCCUGAGUACCCGGAGAAGGCAGAUUUC” was tested, and the “apparent Kd” value [1] was 168 nM and the “apparent Kd” value [2] was 148 nM.

In the case of “GUGGUUGUCGUAGGAUAUGUAGGAUAUUCCUACAUGAGGAUCACCCAUGUUCGCAUGGAAGAAGGACAGAAGGACGAUGACCAU”, the “apparent Kd” value [3] is reported as 1020 nM and the “apparent Kd” value [4] is reported as 10.7 nM.

“AGGUACAUGAGGAUCACCCAUGUAAGAGCCCUCAUGCGAUGUAGAAGGAUAAUGCGAGAAGUGCUAUAGGAUAUACAUGAGAAA” was tested, and the “apparent Kd” value [1] was 140 nM and the “apparent Kd” value [2] was 143 nM.

With “GUUUCCAGAGGAUAUGCGAGGGUGUACCUCUAACAGCUCAAACAUGAGGAUCACCCAUGUAGAAGGCUGAUCAU” the “apparent Kd” value [1] was 19.8 nM and the “apparent Kd” value [2] was 18.2 nM.

“GCCUUAUCCGUCAGGAUAUACAUUUUUUUUUUGUUGUAGAAGGGACAUGAGGAUCACCCAUGUACAUUACAUUG” was tested, and the “apparent Kd” value [1] was 25.8 nM and the “apparent Kd” value [2] was 28.9 nM.

With “UGUUGGAGCAGAGGAUAUUACAUGAGGAUCACCCAUGUAUGAACCAAUAGCUGGAAACAGCAAUGUAAGAAGGCUGCUCCGACA” the “apparent Kd” value [1] was 12.1 nM and the “apparent Kd” value [2] was 161 nM.

For “AAUUAACUCACAGGAUAUAGCAGAGGUCGCGUAAACUUACAGGCGACGAGGCUAGAAGGGUGACCACAUGAGGAUCACCCAUGU”, the “apparent Kd” value [3] was 648 nM and the “apparent Kd” value [4] was 98.8 nM.

In the case of “CAGCGAUAGCUGAACAAUCUAUCUGAGGAUAUUCAUGAUAAACAUGAGGAUCACCCAUGUAAUUGGGAGAAGGCAGAUAGAUUG”, the “apparent Kd” value [3] is reported as 441 nM and the “apparent Kd” value [4] is reported as 19.3 nM.

For “CAGCUGAAUGUGAGGAUAUUACGAGCUUCGGCUCGUGAGAAGGCACAUGAGGAUCACCCAUGUCUCAACAGCUG”, the “apparent Kd” value [1] was 38.5 nM and the “apparent Kd” value [2] was 540 nM.

For “AUAUCUCCCUAGAAGGUGUAACGACAAUUGCAUCACGUAGUUGGCGUAGCAAGGAUAUGGGACAUGAGGAUCACCCAUGUGGAU”, the “apparent Kd” value [3] was 15.9 nM and the “apparent Kd” value [4] was 8.88 nM.

With “AAGUAGAUCCGAGGAUAUACAUUGCGGAAACGCAACAUGAGGAUCACCCAUGUAGAAGGCGGAUCUACAGGUACUAAAGUACCA” the “apparent Kd” value [1] was 10 nM and the “apparent Kd” value [2] was 17 nM.

For “CACGAUGAUGUAGGAUAUAUGCUGGAAUACAGCAUAGAAGGACAUGAGGAUCACCCAUGUUAAGUGCCUCCAAAUAACAUCGUG”, the “apparent Kd” value [1] was 15.7 nM and the “apparent Kd” value [2] was 21.7 nM.

In the case of “CGGAUGUGAGGAUAUACAUGAGGAUCACCCAUGUGUGCCAGCUAGCUGACUGGCACUUGUAGAAGGCACGUCUG”, the “apparent Kd” value [1] is reported as 10.8 nM and the “apparent Kd” value [2] is reported as 22 nM.

With “GAAGCGCUGGAGAAGGGUGAUCAAGUUAUAAACGUGUACAUGAGGAUCACCCAUGUCAGGGAAUCGCAGGAUAUCCAGCUGAAC” the “apparent Kd” value [3] was 315 nM and the “apparent Kd” value [4] was 42.9 nM.

With “CGCAAGUAUACAUGAGGAUACAUGAGGAUCACCCAUGUUAUCAGAAGGUACUAUUAGAGAUAGAGUAAGGAUAUGAAAUUUGUG” the “apparent Kd” value [3] was 7.88 nM and the “apparent Kd” value [4] was 17.3 nM.

For “UCUCGCUGGCGAGGAUAUCCUGUGCGGUUCCGGCUCGUGUCUGUUACAUGAGGAUCACCCAUGUGGGAGAAGGUGCCUGUGGCU”, the “apparent Kd” value [1] was 32.7 nM and the “apparent Kd” value [2] was 32.6 nM.

For “UCGAGUCAUGAGAAGGACUGAUGUUACAUGAGGAUCACCCAUGUCAUGGGUAGGAUAUCAUUGACACGGCCGUACCUCUCUUAC”, the “apparent Kd” value [3] was 355 nM and the “apparent Kd” value [4] was 78.2 nM.

“CCUCAACAGUAGGAUAUCAUCAAACUAUUGUGAUGAGAAGGACUGACAUGAGGAUCACCCAUGUUGACGUGAUA” was tested, and the “apparent Kd” value [1] was 63.4 nM and the “apparent Kd” value [2] was 51.7 nM.

“GCCGGGUCAGGAUAUGGGCCCGGGCCCGAAAGGGCCCGGGCCCAGAAGGGACAUGAGGAUCACCCAUGUCCGGC” was tested, and the “apparent Kd” value [1] was 19.5 nM and the “apparent Kd” value [2] was 16.5 nM.

For “GGUACUCAAAGAGUACCAAUACGAACAUGAGGAUCACCCAUGUAGGAUAUGCUACUCAAAGAGUAGCAGAAGGACAUGUGCCAU”, the “apparent Kd” value [1] was 42 nM and the “apparent Kd” value [2] was 282 nM.

“UCAUACGGUGAGGAUAUCUCCGUUAAAGUAUGUAGAGAAGGCGCUACAUGAGGAUCACCCAUGUUUGUGGGCAG” was tested, and the “apparent Kd” value [1] was 392 nM and the “apparent Kd” value [2] was 278 nM.

For “CUUAUGUGAGGAUAUCAGUAGUAAUACAAUAGUAUUACUACUGAGAAGGCACAUGAGGAUCACCCAUGUUCUUC”, the “apparent Kd” value [1] was 134 nM and the “apparent Kd” value [2] was 36.9 nM.

In the case of “UGUCGGAGCAGAGGAUAUUACAUGAGGAUCACCCAUGUAUGAACCAAUAGCUGGAAACAGCAAUGUAAGAAGGCUUCUCCGACA”, the “apparent Kd” value [1] is reported as 7.13 nM and the “apparent Kd” value [2] is reported as 45.9 nM.
